ChEMBL document CHEMBL4480411, “Discovery of Second Generation RORγ Inhibitors Composed of an Azole Scaffold” (J Med Chem, 2019)

What was measured:
[1] = Stability in human liver microsomes assessed as compound remaining after 60 mins; format: ADME, Microsome; settings: read-out: Stability
Method in brief: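 Human liver microsomes incubated with compound for 60 minutes; value reported as % of compound remaining.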

Mus musculus = assay: Anti-inflammatory activity in orally dosed C57BL/6 mouse model of MOG (35 to 55 residues)/pertussis toxin/anti-CD3 antibody-induced experimental allergic encephalomyelitis assessed as inhibition of IL17 production measured 8 hrs after post dose by ELISA; format: functional
Method in brief: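 Female C57BL/6 mice immunized subcutaneously at two back sites (75 μg MOG35–55 per site; peptide at 3 mg/mL in D-PBS emulsified 1:1 with complete Freund's adjuvant), plus intraperitoneal pertussis toxin 0.2 μg on days 1 and 3. Day 5: anti-CD3 1 μg i.v. Oral dosing 3 h or 8 h before anti-CD3, 5 mice/group. Blood taken 2 h post-anti-CD3; plasma IL-17A measured by ELISA.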

[2] = Inhibition of GAL4-fused mouse LXR transcriptional activity expressed in CHOK1 cells after 2 days by luciferase reporter gene assay; format: cell-based; settings: CHO-K1, 48 h
Retinoid X receptor = molecular target: T1, Retinoid X receptor (Homo sapiens, UniProt P28702+P48443+P19793); assay: Inhibition of GAL4-fused human RXR transcriptional activity expressed in CHOK1 cells after 2 days by luciferase reporter gene assay; format: cell-based
T1 sequence (P28702 whole entry): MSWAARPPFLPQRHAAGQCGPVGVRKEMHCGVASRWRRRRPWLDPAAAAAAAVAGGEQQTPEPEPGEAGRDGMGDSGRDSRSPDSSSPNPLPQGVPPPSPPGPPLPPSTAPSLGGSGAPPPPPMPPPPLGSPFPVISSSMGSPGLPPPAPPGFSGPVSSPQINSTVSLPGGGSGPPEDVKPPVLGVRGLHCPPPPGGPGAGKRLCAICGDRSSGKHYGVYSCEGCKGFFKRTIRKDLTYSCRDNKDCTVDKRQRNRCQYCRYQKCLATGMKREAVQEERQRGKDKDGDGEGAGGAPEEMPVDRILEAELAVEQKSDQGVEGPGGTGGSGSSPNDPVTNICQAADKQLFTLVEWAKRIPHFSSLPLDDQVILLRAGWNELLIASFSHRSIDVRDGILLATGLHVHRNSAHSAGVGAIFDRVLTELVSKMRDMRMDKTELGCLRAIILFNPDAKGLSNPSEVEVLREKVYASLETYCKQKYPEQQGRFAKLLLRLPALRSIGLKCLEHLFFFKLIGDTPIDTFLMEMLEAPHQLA
T1 sequence (P48443 whole entry): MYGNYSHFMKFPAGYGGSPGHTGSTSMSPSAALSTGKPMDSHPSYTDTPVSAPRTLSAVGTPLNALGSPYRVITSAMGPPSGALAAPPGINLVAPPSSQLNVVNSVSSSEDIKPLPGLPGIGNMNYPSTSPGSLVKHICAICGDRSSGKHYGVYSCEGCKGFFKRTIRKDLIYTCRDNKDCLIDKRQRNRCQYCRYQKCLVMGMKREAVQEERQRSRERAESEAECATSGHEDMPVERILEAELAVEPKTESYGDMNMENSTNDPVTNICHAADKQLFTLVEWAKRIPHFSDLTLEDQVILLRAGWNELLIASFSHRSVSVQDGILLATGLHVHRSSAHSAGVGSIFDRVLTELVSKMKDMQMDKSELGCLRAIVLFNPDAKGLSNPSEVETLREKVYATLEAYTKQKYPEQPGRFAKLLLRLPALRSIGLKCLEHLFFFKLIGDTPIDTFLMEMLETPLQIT
T1 sequence (P19793 whole entry): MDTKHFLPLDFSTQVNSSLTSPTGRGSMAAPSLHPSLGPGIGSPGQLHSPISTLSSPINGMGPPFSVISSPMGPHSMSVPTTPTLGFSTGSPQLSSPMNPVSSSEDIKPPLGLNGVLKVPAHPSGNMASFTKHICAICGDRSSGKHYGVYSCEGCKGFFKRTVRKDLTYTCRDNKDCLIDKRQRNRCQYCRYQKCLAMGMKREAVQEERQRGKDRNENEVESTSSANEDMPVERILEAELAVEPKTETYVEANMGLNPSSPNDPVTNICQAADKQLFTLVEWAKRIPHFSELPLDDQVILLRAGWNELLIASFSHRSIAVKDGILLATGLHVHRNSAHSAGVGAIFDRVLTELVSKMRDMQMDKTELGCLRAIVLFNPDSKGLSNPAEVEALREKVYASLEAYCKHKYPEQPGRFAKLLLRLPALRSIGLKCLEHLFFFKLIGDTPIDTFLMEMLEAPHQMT

[3] = molecular target: T2, Peroxisome proliferator-activated receptor delta (Homo sapiens, UniProt Q03181); assay: Inhibition of GAL4-fused human PPARdelta transcriptional activity expressed in CHOK1 cells after 2 days by luciferase reporter gene assay; format: cell-based
T2 sequence (Q03181 whole entry): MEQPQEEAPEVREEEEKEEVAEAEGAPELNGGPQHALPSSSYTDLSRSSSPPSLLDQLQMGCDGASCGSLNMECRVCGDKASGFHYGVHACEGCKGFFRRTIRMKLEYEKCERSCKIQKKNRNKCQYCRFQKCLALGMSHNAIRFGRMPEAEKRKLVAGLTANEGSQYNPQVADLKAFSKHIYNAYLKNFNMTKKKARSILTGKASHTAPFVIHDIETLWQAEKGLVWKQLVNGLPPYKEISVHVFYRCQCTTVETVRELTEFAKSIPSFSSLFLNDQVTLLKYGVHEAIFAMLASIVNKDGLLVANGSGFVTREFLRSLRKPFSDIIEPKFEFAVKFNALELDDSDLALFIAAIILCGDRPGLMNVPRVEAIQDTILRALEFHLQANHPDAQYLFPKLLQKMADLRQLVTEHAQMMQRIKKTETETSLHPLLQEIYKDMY

Cytochrome P450 3A4 [4] = molecular target: T3, Cytochrome P450 3A4 (Homo sapiens, UniProt P08684); assay: Time-dependent inhibition of human CYP3A4 using midazolam as substrate; format: ADME
Cytochrome P450 3A4 [5] = molecular target: T3, Cytochrome P450 3A4; assay: Time-dependent inhibition of human CYP3A4 using testosterone as substrate; format: ADME
Cytochrome P450 2C9 = Cytochrome P450 2C9 (Homo sapiens, UniProt P11712); assay: Time-dependent inhibition of human CYP2C9; format: ADME
Cytochrome P450 2C19 = Cytochrome P450 2C19 (Homo sapiens, UniProt P33261); assay: Time-dependent inhibition of human CYP2C19; format: ADME
[6] = Total body clearance in CD(SD) rat at 1 mg/kg, iv; format: ADME, organism-based; settings: in vivo
[7] = Volume of distribution at steady state in CD(SD) rat at 1 mg/kg, iv; format: ADME, organism-based; settings: in vivo, read-out: Vdss
[8] = AUC in CD(SD) rat at 3 mg/kg, po; format: ADME, organism-based; settings: in vivo

T3 sequence (P08684 whole entry): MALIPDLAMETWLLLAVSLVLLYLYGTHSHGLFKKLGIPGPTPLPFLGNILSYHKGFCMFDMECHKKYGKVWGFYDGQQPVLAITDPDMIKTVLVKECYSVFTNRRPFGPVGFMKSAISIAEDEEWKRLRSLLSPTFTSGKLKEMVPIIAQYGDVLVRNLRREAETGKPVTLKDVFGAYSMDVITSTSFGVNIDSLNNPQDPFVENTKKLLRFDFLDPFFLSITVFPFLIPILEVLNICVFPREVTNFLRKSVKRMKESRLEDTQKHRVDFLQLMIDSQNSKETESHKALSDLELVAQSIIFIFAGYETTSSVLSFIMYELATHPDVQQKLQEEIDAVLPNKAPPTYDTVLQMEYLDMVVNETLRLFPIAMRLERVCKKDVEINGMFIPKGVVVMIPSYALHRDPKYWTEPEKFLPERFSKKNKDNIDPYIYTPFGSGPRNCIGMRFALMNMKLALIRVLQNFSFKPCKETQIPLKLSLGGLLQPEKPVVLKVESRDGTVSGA
Cytochrome P450 2C9, sequence (P11712 whole entry): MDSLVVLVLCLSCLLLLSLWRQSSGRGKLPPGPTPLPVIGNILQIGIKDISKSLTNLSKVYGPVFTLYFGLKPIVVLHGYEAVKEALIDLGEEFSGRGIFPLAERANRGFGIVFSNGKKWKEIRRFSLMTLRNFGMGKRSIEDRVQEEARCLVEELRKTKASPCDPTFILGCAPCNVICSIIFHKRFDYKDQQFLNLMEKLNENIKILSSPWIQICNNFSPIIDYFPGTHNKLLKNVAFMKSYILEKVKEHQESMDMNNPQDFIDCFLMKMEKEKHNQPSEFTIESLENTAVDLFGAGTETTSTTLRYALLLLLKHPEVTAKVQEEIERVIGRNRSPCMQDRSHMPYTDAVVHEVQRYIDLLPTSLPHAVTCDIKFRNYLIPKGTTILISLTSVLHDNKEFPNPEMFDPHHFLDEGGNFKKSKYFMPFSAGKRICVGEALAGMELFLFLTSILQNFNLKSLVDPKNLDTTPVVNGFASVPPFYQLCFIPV
Cytochrome P450 2C19, sequence (P33261 whole entry): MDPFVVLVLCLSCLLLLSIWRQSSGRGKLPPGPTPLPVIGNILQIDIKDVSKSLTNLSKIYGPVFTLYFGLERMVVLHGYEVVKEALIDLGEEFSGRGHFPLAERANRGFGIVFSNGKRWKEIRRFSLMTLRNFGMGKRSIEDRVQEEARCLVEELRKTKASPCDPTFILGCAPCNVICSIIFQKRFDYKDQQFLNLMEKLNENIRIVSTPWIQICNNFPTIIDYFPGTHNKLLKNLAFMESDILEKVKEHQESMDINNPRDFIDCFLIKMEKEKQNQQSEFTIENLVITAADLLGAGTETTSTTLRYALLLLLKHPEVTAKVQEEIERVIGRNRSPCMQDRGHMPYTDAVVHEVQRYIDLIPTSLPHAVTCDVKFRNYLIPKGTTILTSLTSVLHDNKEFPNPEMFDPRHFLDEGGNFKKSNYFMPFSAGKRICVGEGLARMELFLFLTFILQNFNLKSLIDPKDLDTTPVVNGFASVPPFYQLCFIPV

SMILES: CC(C)(C)Cc1cc(-c2onc([C@@H](CCC(=O)[O-])CC(=O)Nc3ccc(Cl)cc3Cl)c2C2CC2)no1.[Na+]
- remaining at 1 h [1]: 96%
- Activity (Mus musculus): Dose-dependent effect
- ED50 (Mus musculus; C57BL/6, po): 3 mg/kg
- EC50 [2]: > 20 µM
- EC50 (Retinoid X receptor): > 20 µM
- EC50 [3]: > 20 µM
- IC50 (Cytochrome P450 3A4 [4]): > 50 µM
- IC50 (Cytochrome P450 3A4 [5]): > 50 µM
- IC50 (Cytochrome P450 2C9): > 50 µM
- IC50 (Cytochrome P450 2C19): > 50 µM
- clearance [6]: 0.25 L/h/kg
- Vd [7]: 0.76 L/kg
- AUC [8]: 15 µM·h
